{
  "source": "paper PMC9035732",
  "about": "(Photoacoustics, 2022)",
  "key": {"[1]": {"system": "orthotopic human HCC xenograft tumors (SK-Hep1)", "assay_type": "in vivo, mouse", "details": "1.75 h post-injection, mean±SD, n = 8 mice per group; λex = 785 nm", "outline": "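Tumors were orthotopic SK-Hep1 xenografts in female athymic nude mice; the cells were first grown subcutaneously in the hind flank. Mice received IRDye800-labeled target or control peptide i.v. Other groups were pre-blocked with unlabeled peptide or given ICG. Paired white-light and fluorescence laparoscopic images were taken at 1.75 h post-injection. Ultrasound and MR confirmed tumor location.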"}, "[2]": {"system": "orthotopic human HCC xenograft tumors (SK-Hep1)", "experiment": "In vivo photoacoustic imaging of orthotopic human HCC xenograft tumors", "parameters": "species or system mouse", "details": "intravenous, peptide 300 μM in 200 μL PBS; ICG 2.46 mg/kg; λex = 774 nm", "outline": "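Mice were female athymic nude mice bearing orthotopic SK-Hep1 tumors, which were first established subcutaneously in the flank. IRDye800-labeled target or control peptide was given i.v. in 200 µL PBS. Blocking groups got unlabeled peptide injected beforehand, and ICG 2.46 mg/kg i.v. served as comparator. 3D photoacoustic images (excitation 774 nm) were taken before and at 0.5, 1, 1.5, 1.75, 2, 4 and 24 h. Intensity came from 2D maximum-intensity projections, with pre-injection images as background, and was expressed as tumor/background ratio.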"}},
  "data": [
    {"smiles": "CC1(C)C(/C=C/C=C/C=C/C=C2\\N(CCCCS(=O)(=O)O)c3ccc4ccccc4c3C2(C)C)=[N+](CCCCS(=O)(=O)[O-])c2ccc3ccccc3c21", "note": "[ICG, Indocyanine green]", "values": [
      {"measurement": "mean T/B ratio, laparoscopic fluorescence imaging", "setting": "[1]", "value": "0.87 ± 0.2"},
      {"measurement": "time of peak photoacoustic intensity in tumor post-injection", "setting": "[2]", "value": "not observed within 24 h"}
    ]}
  ]
}
